Series [1] can be described thus: Solubility in water. The format is physicochemical. The gist of the method: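 Compound suspended in water to 2 mg/mL, sonicated 15 min, then centrifuged at 13,000 rpm for 10 min. Supernatant quantified by reverse-phase HPLC with UV detection at 227 nm, taking extinction coefficients of prodrug and docetaxel as equal. Values are means of three experiments.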
Series [2] is described as follows: Stability in PBS buffer at pH 7.4 after 48 hrs. The class given is physicochemical.
For series [3], the system named is A549. The series can be described thus: Cytotoxicity against human A549 cells by MTT assay. The format is functional, cell-based. The gist of the method:
(§1)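 Cells exposed to compound for 48 h. MTT then added (final 0.5 mg/ml in RPMI-1640) for a further 4 h at 37 °C. Formazan dissolved in DMSO and absorbance read at 570 nm. IC50 for 50% inhibition of viability derived by dose–effect analysis. Three replicate wells per point, each experiment run in triplicate.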
In general terms: Tetrazolium assays rely on reduction of a dye to a coloured formazan, in cell work by metabolically active cells.

Series [4] relates to K562. The series can be described thus: Cytotoxicity against human K562 cells by MTT assay. The format is functional, cell-based. The gist of the method: as §1
Series [5] has as its system KB. The series can be described thus: Cytotoxicity against human KB cells by MTT assay. The format is functional, cell-based. The gist of the method:
as §1

The subject of series [6] is MCF7. The experiment in a line: Cytotoxicity against human MCF7 cells by MTT assay. The format is functional, cell-based. The gist of the method: as §1
The species entered for series [7] is Homo sapiens. The series can be described thus: Stability in human plasma.
For series [8], the system named is H22. The series can be described thus: Antitumor activity against mouse H22 cells xenografted ICR mouse assessed as tumor growth inhibition at 10 mg/kg, ip once daily after 7 days. The class given is functional. As to conditions: 168 h, route intraperitoneal. The gist of the method:
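Male ICR mice implanted s.c. in the armpit with H22 hepatoma cells (5 × 10⁶ per animal). Dosing began 24 h after implantation: ip once daily for 7 consecutive days at 5, 10 or 20 mg/kg. Saline served as negative control (20 mice), 10 mice per treated group. Tumors excised and weighed at day 8. Inhibition = (C − T)/C × 100 from mean tumor weights.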

The source of these data is ChEMBL document CHEMBL1139757, “Synthesis and evaluation of water-soluble docetaxel prodrugs-docetaxel esters of malic acid” (Bioorg Med Chem, 2007).

The structures appear in SMILES notation. Converted amounts (≈) assume the structure as drawn.

Regarding `CC(=O)O[C@@]12CO[C@@H]1C[C@H](O)[C@@]1(C)C(=O)[C@H](O)C3=C(C)[C@@H](OC(=O)[C@H](OC(=O)CC(O)C(=O)O)[C@@H](NC(=O)OC(C)(C)C)c4ccccc4)C[C@@](O)([C@@H](OC(=O)c4ccccc4)[C@H]21)C3(C)C` (some centres undefined), the solubility (in general, the concentration that dissolves in the medium under given conditions) in series [1] was 470 µg/mL (≈ 509 µM). For the same compound, the half-life (commonly the time needed for the level to fall by half in the phase considered) in series [2] was over 48 h; in series [7], 4 h. The half-inhibitory concentration (IC50) (commonly the concentration needed to halve the response being measured) is over 50 µg/mL in series [3], 9.5 µg/mL (≈ 10.3 µM) in series [4], 3.5 µg/mL (≈ 3.79 µM) in series [5] and 39.2 µg/mL (≈ 42.4 µM) in series [6].

Regarding `CC(=O)O[C@@]12CO[C@@H]1C[C@H](O)[C@@]1(C)C(=O)[C@H](O)C3=C(C)[C@@H](OC(=O)[C@H](OC(=O)C[C@@H](O)C(=O)O)[C@@H](NC(=O)OC(C)(C)C)c4ccccc4)C[C@@](O)([C@@H](OC(=O)c4ccccc4)[C@H]21)C3(C)C`, the concentration in solution in series [1] (solubility) came to 470 µg/mL (≈ 509 µM). The results for the half-life in series [2] and in series [7] were over 48 h and 4 h, respectively. Moreover, the IC50 in series [3] was over 50 µg/mL; in series [4], 0.85 µg/mL (≈ 0.92 µM); in series [5], over 50 µg/mL; in series [6], over 50 µg/mL.

The compound `CC(=O)O[C@@]12CO[C@@H]1C[C@H](O)[C@@]1(C)C(=O)[C@H](O)C3=C(C)[C@@H](OC(=O)[C@H](OC(=O)C[C@@H](O)C(=O)[O-])[C@@H](NC(=O)OC(C)(C)C)c4ccccc4)C[C@@](O)([C@@H](OC(=O)c4ccccc4)[C@H]21)C3(C)C.[Na+]` registered a solubility in series [1] of 620 µg/mL. For the same compound, the half-life in series [2] was over 24 h; in series [7], 3 h. The half-inhibitory concentration (IC50) in series [3] is over 50 µg/mL; in series [4], 18.8 µg/mL; in series [5], over 50 µg/mL; in series [6] it was over 50 µg/mL.

As for `CC(=O)O[C@@]12CO[C@@H]1C[C@H](O)[C@@]1(C)C(=O)[C@H](O)C3=C(C)[C@@H](OC(=O)[C@H](OC(=O)C[C@H](O)C(=O)O)[C@@H](NC(=O)OC(C)(C)C)c4ccccc4)C[C@@](O)([C@@H](OC(=O)c4ccccc4)[C@H]21)C3(C)C`, the concentration in solution in series [1] (solubility) was 470 µg/mL (≈ 509 µM). The half-life in series [2] was over 48 h; in series [7], 4 h. The IC50 was over 50 µg/mL in series [3], 3.9 µg/mL (≈ 4.22 µM) in series [4], over 50 µg/mL in series [5] and over 50 µg/mL in series [6].

Regarding `CC(=O)O[C@@]12CO[C@@H]1C[C@H](O)[C@@]1(C)C(=O)[C@H](O)C3=C(C)[C@@H](OC(=O)[C@H](OC(=O)C[C@H](O)C(=O)[O-])[C@@H](NC(=O)OC(C)(C)C)c4ccccc4)C[C@@](O)([C@@H](OC(=O)c4ccccc4)[C@H]21)C3(C)C.[Na+]`, in series [1], the solubility amounted to 620 µg/mL. In addition, the values for the half-life in series [2] and in series [7] were over 24 h and 3 h, respectively. Also, the IC50 is over 50 µg/mL in series [3], 38.1 µg/mL in series [4], over 50 µg/mL in series [5] and over 50 µg/mL in series [6].

`CC(=O)O[C@@]12CO[C@@H]1C[C@H](OC(=O)CC(O)C(=O)O)[C@@]1(C)C(=O)[C@H](O)C3=C(C)[C@@H](OC(=O)[C@H](O)[C@@H](NC(=O)OC(C)(C)C)c4ccccc4)C[C@@](O)([C@@H](OC(=O)c4ccccc4)[C@H]21)C3(C)C` (mixture of isomers) came in with a solubility in series [1] of 430 µg/mL. For the same compound, the half-life in series [2] was over 48 h. For the same compound, the IC50 in series [3] is over 50 µg/mL; in series [4] it was 0.069 µg/mL; in series [5], over 50 µg/mL; in series [6] it was over 50 µg/mL.

Compound `CC(=O)O[C@@]12CO[C@@H]1C[C@H](O)[C@@]1(C)C(=O)[C@H](O)C3=C(C)[C@@H](OC(=O)[C@H](OC(=O)CC(O)C(=O)[O-])[C@@H](NC(=O)OC(C)(C)C)c4ccccc4)C[C@@](O)([C@@H](OC(=O)c4ccccc4)[C@H]21)C3(C)C.[Na+]` (mixture of isomers) returned a solubility in series [1] of 620 µg/mL. For the same compound, the half-life in series [2] is over 24 h; in series [7], 3 h. In addition, the IC50 turned out to be 3.5 µg/mL in series [3], 1.5 µg/mL in series [4], 0.45 µg/mL in series [5] and 3.6 µg/mL in series [6].

In series [1], `CC(=O)O[C@@]12CO[C@@H]1C[C@H](OC(=O)CC(O)C(=O)O)[C@@]1(C)C(=O)[C@H](OC(=O)CC(O)C(=O)O)C3=C(C)[C@@H](OC(=O)[C@H](OC(=O)CC(O)C(=O)O)[C@@H](NC(=O)OC(C)(C)C)c4ccccc4)C[C@@](O)([C@@H](OC(=O)c4ccccc4)[C@H]21)C3(C)C` (mixture of isomers) yielded a solubility of 550 µg/mL. The compound also had a half-life in series [2] of over 48 h. In addition, the IC50 in series [3] is over 50 µg/mL; in series [4], 17 µg/mL; in series [5], over 50 µg/mL; in series [6], over 50 µg/mL.

Turning to `CC(=O)O[C@@]12CO[C@@H]1C[C@H](O)[C@@]1(C)C(=O)[C@H](O)C3=C(C)[C@@H](OC(=O)[C@H](O)[C@@H](NC(=O)OC(C)(C)C)c4ccccc4)C[C@@](O)([C@@H](OC(=O)c4ccccc4)[C@H]21)C3(C)C.O.O.O` [DOCETAXEL], the IC50 in series [3] was found to be 1.4 µg/mL; in series [4] it was 6.9 µg/mL; in series [5], 11.6 µg/mL; in series [6], 3.3 µg/mL. The inhibition in vivo (in general, the change of the read-out against control, counted positive when it falls) at 10 mg/kg in series [8] turned out to be 46.3%.
